Measurements taken from publication PMC7613447 (Bioorganic & medicinal chemistry, 2022).
Blank lines part the entries; values can stand above or below the compound they belong to. Where a SMILES comes first, the peptide text is derived from it. [ ]: non-standard residue; d: D form. 1Nal = N[C@@H](Cc1cccc2ccccc12)C(=O)O; 2Nal = N[C@@H](Cc1ccc2ccccc2c1)C(=O)O

Assays:
PP1 and Inhibitor 2 = PP1 and Inhibitor 2 (Homo sapiens, UniProt P62136); assay: Disruption of the interaction between PP1 and Inhibitor 2; assay type: biochemical; details: for EC50 of the disruption of the interaction between PP1 and Inhibitor 2: starting at 50% inhibition of PP1 with I2, DiFMUP as substrate; for PP1 activity reached (efficacy): maximum of dose-response, around 50% starting inhibition (Supp. Fig. 2E, F); for activity in disrupting PP1:I2 (in words): in vitro, Table 1 conditions
HeLa cells = assay: Calcium release assay, Fluo-4 imaging in intact HeLa cells; assay type: cell-based; details: Fluo-4, Ca^2+-containing imaging buffer
Summary of the method: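 HeLa Kyoto cells were grown in low-glucose DMEM with 10% FBS, penicillin/streptomycin and L-glutamine at 37 °C, 5% CO₂, then seeded in chamber slides the day before imaging (~80% confluent). Cells were loaded with 0.5 μM Fluo-4 in HEPES pH 7.4 imaging buffer containing 1.2 mM CaCl₂ for 30 min at rt, then washed. Confocal imaging used ex 488/em 516 nm: 2 min baseline, then 30 min after compound addition. Buffer and a PP1-disrupting peptide served as controls. Responding cells were counted.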

PP1 = PP1 (Homo sapiens, UniProt P62136); assay: ALPHA assay, competition with Biotin-PDP2 for the RVxF binding site of His-PP1
Summary of the method: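 Competition binding with 200 nM His-PP1 and 67 nM biotin-PDP2 in 50 mM Tris-Cl pH 7.5, 150 mM NaCl, 0.05% Tween 20, 1 mM MnCl₂, 0.1% BSA. Serial dilutions of test compound were added for 60 min at rt. Streptavidin-donor and anti-His-acceptor beads (5 μg/ml final) were then added for 90 min at rt in the dark. Excitation was 680 nm, emission 570 nm. The non-specific control used 22 nM GST(His-biotin).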

PP1 by I2 = details: starting inhibition of PP1 by I2 of 50%; cited from earlier work

Chain of PP1 and Inhibitor 2 (P62136 whole entry): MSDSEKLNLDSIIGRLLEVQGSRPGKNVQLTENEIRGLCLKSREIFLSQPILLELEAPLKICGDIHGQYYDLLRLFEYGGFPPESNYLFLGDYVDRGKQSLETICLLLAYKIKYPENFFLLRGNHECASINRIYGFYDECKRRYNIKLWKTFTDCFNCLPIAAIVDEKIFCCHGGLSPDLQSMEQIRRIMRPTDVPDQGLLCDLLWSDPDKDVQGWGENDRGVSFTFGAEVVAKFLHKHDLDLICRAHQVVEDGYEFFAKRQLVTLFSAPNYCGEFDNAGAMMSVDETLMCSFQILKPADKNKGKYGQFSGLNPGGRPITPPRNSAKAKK
Chain of PP1 (P62136 whole entry): as above

Compound: CC(C)[C@H](NC(=O)[C@@H](NC(=O)[C@@H](N)CCCNC(=N)N)C(C)C)C(=O)N[C@@H](Cc1ccccc1)C(=O)O [Compound 7, RVVF] (H-RVVF-OH)
EC50 of the disruption of the interaction between PP1 and Inhibitor 2 (PP1 and Inhibitor 2): Slightly active at 500 μM

Compound: CC(C)[C@@H](NC(=O)[C@@H](Cc1c[nH]cn1)NC(=O)[C@H](N)Cc1ccccc1)C(=O)N[C@H](CCCNC(=N)N)C(=O)O [Compound 27, dFdHdVdR]
EC50 of the disruption of the interaction between PP1 and Inhibitor 2 (PP1 and Inhibitor 2): Slightly active at 500 μM

PP1 activity reached (efficacy) (PP1 and Inhibitor 2): around 80%
Compound: CC(C)[C@H](NC(=O)[C@H](CCCNC(=N)N)NC(=O)[C@@H](N)CCCCN)C(=O)N[C@@H](Cc1c[nH]cn1)C(=O)N[C@@H](Cc1cccc2ccccc12)C(N)=O [Compound 48, KRVH-(1-NaI)-NH2] (H-KRVH[1Nal]-NH2)

Compound: CC(C)C[C@H](NC(=O)[C@@H](N)CCCNC(=N)N)C(=O)N[C@H](C(=O)N[C@@H](Cc1ccccc1)C(=O)O)[C@@H](C)O [Compound 4, RLTF] (H-RLTF-OH)
EC50 of the disruption of the interaction between PP1 and Inhibitor 2 (PP1 and Inhibitor 2): Slightly active at 500 μM

Compound: Ac-KRVHF-NH2 [Compound 34, Ac-KRVHF-NH2]
calcium spiking in living HeLa cells (in words) (HeLa cells): inactive

Compound: CC(C)[C@H](NC(=O)[C@@H](N)CCCNC(=N)N)C(=O)N[C@H](C(=O)N[C@@H](Cc1ccccc1)C(=O)O)[C@@H](C)O [Compound 1, RVTF] (H-RVTF-OH)
IC50 (PP1): 124 µM

Compound: RKIQFT
EC50 (PP1 by I2): 54 µM

Compound: CC[C@H](C)[C@H](NC(=O)[C@@H](N)CCCNC(=N)N)C(=O)N[C@H](C(=O)N[C@@H](Cc1ccccc1)C(=O)O)[C@@H](C)O [Compound 3, RITF] (H-RITF-OH)
EC50 of the disruption of the interaction between PP1 and Inhibitor 2 (PP1 and Inhibitor 2): Slightly active at 500 μM

Compound: CC(C)[C@H](NC(=O)[C@@H](N)CCCNC(=N)N)C(=O)N[C@@H](CCC(=O)O)C(=O)N[C@@H](Cc1ccccc1)C(=O)O [Compound 13, RVEF] (H-RVEF-OH)
EC50 of the disruption of the interaction between PP1 and Inhibitor 2 (PP1 and Inhibitor 2): Slightly active at 500 μM

activity in disrupting PP1:I2 (in words) (PP1 and Inhibitor 2): inactive
Compound: CC(=O)N[C@@H](CCCNC(=N)N)C(=O)N[C@H](C(=O)N[C@H](C(=O)N[C@@H](Cc1ccccc1)C(=O)O)[C@@H](C)O)C(C)C [Compound 28, Ac-RVTF] (Ac-RVTF-OH)

PP1 activity reached (efficacy) (PP1 and Inhibitor 2): around 80%
Compound: CC(C)[C@H](NC(=O)[C@H](CCCNC(=N)N)NC(=O)[C@@H](N)CCCCN)C(=O)N[C@@H](Cc1c[nH]cn1)C(=O)N[C@@H](Cc1ccc2ccccc2c1)C(N)=O [Compound 49, KRVH-(2-NaI)-NH2] (H-KRVH[2Nal]-NH2)

activity in disrupting PP1:I2 (in words) (PP1 and Inhibitor 2): inactive
Compound: CC(C)[C@H](NC(=O)[C@@H](NC(=O)[C@@H](N)Cc1ccccc1)[C@@H](C)O)C(=O)N[C@@H](CCCNC(=N)N)C(=O)O [Compound 25, FTVR] (H-FTVR-OH)

Compound: CC(C)[C@H](NC(=O)[C@@H](N)CCCNC(=N)N)C(=O)NCC(=O)N[C@@H](Cc1ccccc1)C(=O)O [Compound 6, RVGF] (H-RVGF-OH)
EC50 of the disruption of the interaction between PP1 and Inhibitor 2 (PP1 and Inhibitor 2): Slightly active at 500 μM
